Measured values published in ChEMBL document CHEMBL1124249 (J Med Chem, 1988).

Legend:
Mu-type opioid receptor = Mu-type opioid receptor (Rattus norvegicus, UniProt P33535); assay: Inhibition of [3H]DAGO binding to rat brain membrane Opioid receptor mu 1
Mus musculus = organism: Mus musculus; assay: Inhibitory potency evaluated against electrically evoked contractions of mouse vas deferens; format: functional, organism-based
Outline: (§1)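 Electrically stimulated twitch of isolated mouse vas deferens (δ assay). IC50 is the concentration giving half-maximal twitch inhibition, taken from six to eight computed log dose-response curves with six concentrations each. [Met]enkephalin IC50 was run on the same preparation. Each IC50 was corrected by the ratio of the mean of all [Met]enkephalin IC50s to that assay's [Met]enkephalin IC50.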

[1] = Ratio of IC50 for MVD to GPI; format: functional
[2] = target: Delta-type opioid receptor (Rattus norvegicus, UniProt P33533); assay: Inhibition of [3H]DTLET binding torat brain membrane Opioid receptor delta 1
Sequence of Delta-type opioid receptor (P33533 whole entry): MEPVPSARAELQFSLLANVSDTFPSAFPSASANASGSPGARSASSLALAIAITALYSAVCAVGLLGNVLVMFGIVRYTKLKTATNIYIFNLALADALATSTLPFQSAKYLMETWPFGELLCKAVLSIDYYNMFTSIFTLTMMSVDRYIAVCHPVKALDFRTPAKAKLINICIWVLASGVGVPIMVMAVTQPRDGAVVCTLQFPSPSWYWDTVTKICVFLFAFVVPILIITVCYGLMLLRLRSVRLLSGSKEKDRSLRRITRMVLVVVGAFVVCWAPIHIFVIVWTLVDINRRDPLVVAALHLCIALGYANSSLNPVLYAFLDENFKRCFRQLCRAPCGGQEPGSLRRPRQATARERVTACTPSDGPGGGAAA

Cavia porcellus = organism: Cavia porcellus; assay: Inhibitory potency evaluated against electrically evoked contractions of guinea pig ileum; format: functional, organism-based
Outline: as §1, with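 “guinea pig ileum (μ” for “mouse vas deferens (δ”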

Sequence of Mu-type opioid receptor (P33535 whole entry): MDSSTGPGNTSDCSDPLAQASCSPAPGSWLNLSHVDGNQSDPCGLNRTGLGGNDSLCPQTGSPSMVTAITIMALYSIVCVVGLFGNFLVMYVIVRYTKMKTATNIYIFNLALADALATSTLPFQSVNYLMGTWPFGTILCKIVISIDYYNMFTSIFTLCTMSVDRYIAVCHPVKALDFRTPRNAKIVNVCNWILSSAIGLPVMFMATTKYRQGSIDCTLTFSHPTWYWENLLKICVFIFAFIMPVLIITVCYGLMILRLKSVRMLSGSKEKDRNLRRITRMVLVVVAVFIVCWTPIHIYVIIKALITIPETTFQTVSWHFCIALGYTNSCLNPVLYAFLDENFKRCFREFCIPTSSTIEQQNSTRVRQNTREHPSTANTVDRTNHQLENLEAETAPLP

Structure (SMILES) | Ki (Mu-type opioid receptor) | IC50 (Mus musculus) | Ratio [1] | Ki [2] | IC50 (Cavia porcellus)
CC(C)C[C@H](NC(=O)[C@H](Cc1ccccc1)NC(=O)CNC(=O)[C@@H](NC(=O)[C@@H](N)Cc1ccc(O)cc1)[C@@H](C)O)C(=O)N[C@H](C(=O)O)[C@@H](C)O | 23.3 nM | 0.15 nM | 0.0003 | 1.35 nM | 460 nM
CC(C)C[C@H](NC(=O)[C@H](Cc1ccccc1)NC(=O)CNC(=O)[C@@H](CO)NC(=O)[C@@H](N)Cc1ccc(O)cc1)C(=O)N[C@H](C(=O)O)[C@@H](C)O |  | 0.4 nM | 0.001 |  | 406 nM
CC(C)C[C@H](NC(=O)[C@H](Cc1ccccc1)NC(=O)CNC(=O)[C@@H](COC(C)(C)C)NC(=O)[C@@H](N)Cc1ccc(O)cc1)C(=O)N[C@H](C(=O)O)[C@@H](C)OC(C)(C)C | 475 nM | 0.6 nM | 0.00021 | 4.68 nM | 2790 nM
CC(C)C[C@H](NC(=O)[C@H](Cc1ccccc1)NC(=O)CNC(=O)[C@H](NC(=O)[C@@H](N)Cc1ccc(O)cc1)[C@@H](C)OC(C)(C)C)C(=O)N[C@H](C(=O)O)[C@@H](C)O | 4500 nM | 1190 nM | 0.1 | 866 nM | 11400 nM
CSCC[C@H](NC(=O)[C@H](Cc1ccccc1)NC(=O)CNC(=O)CNC(=O)[C@@H](N)Cc1ccc(O)cc1)C(=O)O |  | 13 nM |  |  | 200 nM
CC(C)C[C@H](NC(=O)[C@H](Cc1ccccc1)NC(=O)CNC(=O)[C@@H](NC(=O)[C@@H](N)Cc1ccc(O)cc1)[C@@H](C)O)C(=O)N[C@H](C(=O)O)[C@@H](C)OC(C)(C)C | 64.6 nM | 0.75 nM | 0.0037 | 3.1 nM | 204 nM
CC(C)C[C@H](NC(=O)[C@H](Cc1ccccc1)NC(=O)CNC(=O)[C@@H](NC(=O)[C@@H](N)Cc1ccc(O)cc1)[C@@H](C)OC(C)(C)C)C(=O)N[C@H](C(=O)O)[C@@H](C)O | > 100000 nM |  |  | 13000 nM | 
CC(C)C[C@H](NC(=O)[C@H](Cc1ccccc1)NC(=O)CNC(=O)[C@@H](CO)NC(=O)[C@@H](N)Cc1ccc(O)cc1)C(=O)N[C@H](C(=O)O)[C@@H](C)OC(C)(C)C | 185 nM | 0.84 nM | 0.0041 | 6.35 nM | 202 nM
CC(C)C[C@H](NC(=O)[C@H](Cc1ccccc1)NC(=O)CNC(=O)[C@@H](COCc1ccccc1)NC(=O)[C@@H](N)Cc1ccc(O)cc1)C(=O)N[C@H](C(=O)O)[C@@H](C)O | 42.1 nM | 0.35 nM | 0.0042 | 1.47 nM | 83.3 nM
CC(C)C[C@H](NC(=O)[C@H](Cc1ccccc1)NC(=O)CNC(=O)[C@@H](COC(C)(C)C)NC(=O)[C@@H](N)Cc1ccc(O)cc1)C(=O)N[C@H](C(=O)O)[C@@H](C)O | 374 nM | 1.07 nM | 0.0006 | 6.14 nM | 1800 nM
